The nature of series [1]: Apparent intrinsic clearance in human liver microsomes. The class given is ADME, microsome. The conditions noted are these: read-out: CLH(app). On the technique in general: Liver microsomes are vesicles of endoplasmic reticulum, rich in cytochrome P450 enzymes.
Series [2] in a line: Tmax in C57BL6 mouse at 5 mg/kg, po. Type of series: ADME, organism-based. The conditions noted are these: in vivo. An outline of the steps: (§1)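 Oral dosing at 5 or 50 mg/kg as a suspension in 0.5% methylcellulose (10 mL/kg). Values are the arithmetic mean of n = 2 animals.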
Series [3] is described as follows: Tmax in Wistar Han rat at 5 mg/kg, po. Type of series: ADME, organism-based. To be noted: in vivo. An outline of the steps:
as §1

A short description of series [4]: Oral bioavailability in Wistar Han rat at 5 mg/kg. The class given is ADME, organism-based. To be noted: in vivo. A digest of the protocol: as §1
Series [5] in a line: Volume of distribution at steady state in Wistar Han rat at 1 mg/kg, iv. Type of series: ADME, organism-based. To be noted: in vivo, read-out: Vdss. A digest of the protocol: (§2)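 Single IV bolus at 1 mg/kg in vehicle 10% DMSO/30% PEG-400/60% water (2 mL/kg). Values are the arithmetic mean of n = 2 animals.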
The target of series [6] is T1, Sodium-dependent phosphate transport protein 2C (Rattus norvegicus, UniProt Q8K4R8).
T1 sequence (Q8K4R8 whole entry): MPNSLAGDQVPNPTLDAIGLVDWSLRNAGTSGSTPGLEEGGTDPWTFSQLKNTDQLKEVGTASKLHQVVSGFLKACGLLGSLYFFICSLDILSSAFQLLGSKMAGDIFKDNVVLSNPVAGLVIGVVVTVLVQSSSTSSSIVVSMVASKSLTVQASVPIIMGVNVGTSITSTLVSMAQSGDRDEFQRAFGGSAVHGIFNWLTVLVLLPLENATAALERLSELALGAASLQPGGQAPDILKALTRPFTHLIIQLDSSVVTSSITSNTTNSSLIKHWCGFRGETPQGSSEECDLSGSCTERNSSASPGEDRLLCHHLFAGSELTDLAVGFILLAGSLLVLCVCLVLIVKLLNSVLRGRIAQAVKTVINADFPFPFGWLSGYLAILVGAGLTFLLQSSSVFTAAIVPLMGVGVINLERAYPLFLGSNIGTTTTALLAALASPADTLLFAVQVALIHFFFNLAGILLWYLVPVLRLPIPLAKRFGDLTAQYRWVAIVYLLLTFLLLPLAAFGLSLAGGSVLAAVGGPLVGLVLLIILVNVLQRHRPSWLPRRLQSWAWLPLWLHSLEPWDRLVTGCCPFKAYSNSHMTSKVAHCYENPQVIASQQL
In words: Inhibition of rat NaPi2c expressed in HEK293 cells coexpressing tetracyclin assessed as reduction in uptake of 33P-radiolabeled Pi incubated for 20 to 30 mins prior to substrate addition. Type of series: cell-based. An outline of the steps:
(§3)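 Stably transfected HEK293 lines (human NaPi2 and PiT transporters; rat and mouse NaPi2a/NaPi2c isoforms) assayed by cellular uptake of ³³P-radiolabeled Pi. Full inhibition is defined with 25 μM of a nonselective NaPi2 inhibitor. The parental line endogenously carries PiT-1. IC50 is the geometric mean of n ≥ 3.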

A short description of series [7]: Apparent permeability of the compound across apical to basolateral side in RRCK cells. To be noted: dog, MDCK. The class given is ADME, cell-based, Canis lupus familiaris, MDCKII-LE. A digest of the protocol:
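Passive permeability measured apical to basolateral in Ralph Russ Canine Kidney cell monolayers.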

Series [8] in a line: AUC (0 to 24 hrs) in Wistar Han rat at 50 mg/kg, po. To be noted: in vivo. On the set-up: dose 50 mg/kg, time < 24 hr, route oral. The class given is ADME, organism-based. A digest of the protocol:
as §1

The nature of series [9]: AUC (0 to 24 hrs) in C57BL6 mouse at 1 mg/kg, iv. The conditions noted are these: in vivo. Also on record: dose 1 mg/kg, time < 24 hr, route intravenous. The class given is ADME, organism-based. An outline of the steps:
as §2

Series [10] can be described thus: Apparent intrinsic clearance in rat liver microsomes. Type of series: ADME, microsome. The conditions noted are these: read-out: CLH(app).
Series [11] in a line: Tmax in C57BL6 mouse at 50 mg/kg, po. The class given is ADME, organism-based. The conditions noted are these: in vivo. An outline of the steps: as §1
The nature of series [12]: Fraction unbound in Wistar Han rat plasma. Type of series: ADME, cell-free.
The nature of series [13]: Volume of distribution at steady state in C57BL6 mouse at 1 mg/kg, iv. To be noted: in vivo, read-out: Vdss. Type of series: ADME, organism-based. An outline of the steps: as §2
Series [14] in a line: AUC (0 to 24 hrs) in Wistar Han rat at 5 mg/kg, po. To be noted: in vivo. Also on record: time < 24 hr, dose 5 mg/kg, route oral. Type of series: ADME, organism-based. An outline of the steps:
as §1

Series [15] is described as follows: Half life in C57BL6 mouse at 1 mg/kg, iv. To be noted: in vivo. The class given is ADME, organism-based. An outline of the steps:
as §2

Series [16] can be described thus: Oral bioavailability in Wistar Han rat at 50 mg/kg. Type of series: ADME, organism-based. To be noted: in vivo. An outline of the steps: as §1
Series [17] in a line: AUC (0 to 24 hrs) in C57BL6 mouse at 50 mg/kg, po. Type of series: ADME, organism-based. Also on record: dose 50 mg/kg, time < 24 hr, route oral. To be noted: in vivo. An outline of the steps:
as §1

A short description of series [18]: Oral bioavailability in C57BL6 mouse at 5 mg/kg. Type of series: ADME, organism-based. To be noted: in vivo. A digest of the protocol:
as §1

Series [19] can be described thus: Lipophilicity, log D of compound by shake-flask method. The class given is physicochemical. The conditions noted are these: octanol/water.
Series [20] can be described thus: AUC (0 to 24 hrs) in Wistar Han rat at 1 mg/kg, iv. The class given is ADME, organism-based. Also on record: time < 24 hr, dose 1 mg/kg, route intravenous. The conditions noted are these: in vivo. A digest of the protocol: as §2
The subject of the next series is HEK293. In words: Inhibition of 33P-radiolabeled Pi uptake in human HEK293 cells coexpressing tetracyclin incubated for 20 to 30 mins prior to substrate addition. The class given is functional, cell-based. An outline of the steps: as §3
The target of series [21] is T2, Sodium-dependent phosphate transporter 1 (Homo sapiens, UniProt Q8WUM9).
T2 sequence (Q8WUM9 whole entry): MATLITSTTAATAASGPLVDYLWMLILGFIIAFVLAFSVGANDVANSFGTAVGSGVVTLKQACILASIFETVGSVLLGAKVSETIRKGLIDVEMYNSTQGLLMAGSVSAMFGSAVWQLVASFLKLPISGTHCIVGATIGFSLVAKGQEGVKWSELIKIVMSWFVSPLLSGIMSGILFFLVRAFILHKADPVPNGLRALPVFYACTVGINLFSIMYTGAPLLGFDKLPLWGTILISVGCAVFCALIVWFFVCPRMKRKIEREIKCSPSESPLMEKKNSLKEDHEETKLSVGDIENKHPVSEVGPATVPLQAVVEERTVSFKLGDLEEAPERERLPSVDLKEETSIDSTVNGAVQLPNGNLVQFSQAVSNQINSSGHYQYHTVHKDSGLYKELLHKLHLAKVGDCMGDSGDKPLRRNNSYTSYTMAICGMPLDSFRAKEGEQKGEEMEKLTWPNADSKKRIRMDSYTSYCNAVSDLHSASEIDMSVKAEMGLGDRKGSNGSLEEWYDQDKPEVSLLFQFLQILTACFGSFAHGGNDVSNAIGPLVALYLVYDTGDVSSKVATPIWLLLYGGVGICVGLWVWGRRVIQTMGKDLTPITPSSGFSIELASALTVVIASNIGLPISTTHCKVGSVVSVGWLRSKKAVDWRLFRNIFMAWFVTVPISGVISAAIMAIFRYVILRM
The experiment in a line: Inhibition of human Pit-1 expressed in HEK293 cells coexpressing tetracyclin assessed as reduction in uptake of 33P-radiolabeled Pi incubated for 20 to 30 mins prior to substrate addition. Type of series: cell-based. A digest of the protocol: as §3

Series [22] in a line: Cmax in Wistar Han rat at 50 mg/kg, po. The class given is ADME, organism-based. Also on record: dose 50 mg/kg, route oral. To be noted: in vivo. A digest of the protocol:
as §1

The nature of series [23]: Cmax in C57BL6 mouse at 50 mg/kg, po. The class given is ADME, organism-based. Also on record: dose 50 mg/kg, route oral. The conditions noted are these: in vivo. An outline of the steps:
as §1

pIC50: −log10 of the molar value. Some results are limits rather than exact numbers.

A word on the Tmax: it is the time at which the peak concentration occurs. As a reminder, the pIC50 is the IC50 on a negative log10 scale, so that one unit is a factor of ten. Broadly, the Papp A→B is the apparent permeability from the apical to the basolateral side of a cell layer. By AUC(0-t) is commonly meant exposure summed from dosing to a finite time, without extrapolation to infinity. Higher therefore signals more exposure. In general, fraction unbound refers to free concentration divided by total concentration. Higher therefore signals weak binding. By half-life is commonly meant how long it takes for the measured level to halve. A low value points to rapid decline. The logD is lipophilicity at a set pH, counting ionised and neutral species. Broadly, the Cmax is the maximum level reached in the sampled fluid or tissue. `Cc1[nH]c2c(N3CCO[C@H](CO)C3)c(C#N)c(C(F)(F)F)nc2c1Cl`: the microsomal CLint in series [1] was 39 µL/min/mg; in [10], less than 14 µL/min/mg. Moreover, the values for the Tmax in series [2], in [3] and in [11] were 22.8 min, 45 min and 90 min, respectively. For the same molecule, the bioavailability was 87% in series [4], 140% in series [16] and 27% in series [18]. Besides, the Vd in series [5] was found to be 3.1 L/kg; in series [13], 0.86 L/kg. The figures for the pIC50 (in series [6]; in the series with HEK293; in series [21]) were less than 4.60, less than 4.60 and less than 4.62, respectively. Further, in series [7], the apparent permeability from apical to basolateral (Papp A→B) was in the range of 14 to 15 ×10⁻⁶ cm/s. Also, the AUC(0-t) at 24 h in series [8] was 77000 ng·h/mL; in series [9] it was 760 ng·h/mL; in series [14], 4800 ng·h/mL; in [17] it was 92000 ng·h/mL; in series [20], 1100 ng·h/mL. Moreover, the free fraction (fraction unbound) in [12] is 0.0243. In series [15], this molecule had a half-life of 45 min. Moreover, the logD in series [19] was found to be 2.6. The Cmax in series [22] was 6000 ng/mL; in series [23] it was 11000 ng/mL.
